Test results taken from ChEMBL document CHEMBL1125042, “Hypolipidemic activity of rifamycin derivatives” (J Med Chem, 1990).
Values after ≈ are worked out from the molar mass of the structure shown.

Columns and labels:
Assay type in all cases: functional
Rattus norvegicus [1] = experiment: Tested for hypolipidemic activity in male rats, cholesterol was determined in serum at 50 mg/kg
Method in brief: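 Groups of eight male Wistar rats (200–230 g) dosed orally in PEG 400, either daily for 7 days (killed 24 h after the last dose) or for 4 days with a second dose on day 4 (killed 16 h later). Fasted 16 h. Paired sera pooled, lipoproteins separated by ultracentrifugation (1.006 and 1.040 g/cm³), HDL taken as the infranatant. Cholesterol measured enzymatically; % vs vehicle, mean ± SEM of four pools.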

Rattus norvegicus [2] = experiment: Hypolipidemic activity was determined in male rats, and high-density lipoprotein level was determined at 50 mg/kg
Method in brief: (§1)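 Male Wistar rats (200–230 g), eight per group, were dosed orally in PEG 400 at 8 a.m. for 4 days, plus a second dose at 4 p.m. on day 4. Rats were fasted 16 h and killed 16 h after the last dose. Sera from pairs of rats were pooled. LDL (up to 1.040 g/cm³) was separated by ultracentrifugation and the HDL infranatant taken. Cholesterol was measured enzymatically. Results are % versus vehicle control, mean ± SEM of four pools, Student's t test.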

Rattus norvegicus [3] = experiment: Hypolipidemic activity was determined in male rats, and low-density lipoprotein level was determined at 50 mg/kg; method in brief: as §1
Staphylococcus aureus = experiment: Antibacterial activity against Staphylococcus aureus 10B
Method in brief: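 Agar dilution on DST agar with 2-fold drug dilutions. Inoculum of 10⁴ viable S. aureus 10B was taken from liquid-nitrogen stock, thawed 30 min and not subcultured. It was applied by multipoint replicator and incubated overnight at 37 °C. MIC is the lowest concentration inhibiting growth relative to control cultures.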

| Compound | MIC (Staphylococcus aureus) [ng/mL] | Activity (Rattus norvegicus [1]) [%] | Activity (Rattus norvegicus [2]) [%] | Activity (Rattus norvegicus [3]) [%] |
| --- | --- | --- | --- | --- |
| COC1/C=C/OC2(C)Oc3c(C)c(O)c4c(O)c(c(O)c(O)c4c3C2=O)NC(=O)/C(C)=C\C=C\C(C)C(O)C(C)C(O)C(C)C(OC(C)=O)C1C (stereo not given) | 100 (≈ 0.14 µM) | 4 | 15 | 41 |
| COC1/C=C/OC2(C)Oc3c(C)c(O)c4c(O)c(c(N5CCNCC5C(=O)O)c(O)c4c3C2=O)NC(=O)/C(C)=C\C=C\C(C)C(O)C(C)C(O)C(C)C(OC(C)=O)C1C (stereo not given) | 500 (≈ 0.605 µM) | -2 | 5 | 53 |
| COC1/C=C/OC2(C)Oc3c(C)c(O)c4c(O)c(c(C=NN5CCN(Cc6cccc7ccccc67)CC5)c(O)c4c3C2=O)NC(=O)/C(C)=C\C=C\C(C)C(O)C(C)C(O)C(C)C(OC(C)=O)C1C (stereo not given) | 20 (≈ 0.0211 µM) | -69 | -75 | -35 |
| COC1/C=C/OC2(C)Oc3c(C)c(O)c4c(O)c(c5[nH]c(N6CCN(Cc7ccccc7)CC6)nc5c4c3C2=O)NC(=O)/C(C)=C\C=C\C(C)C(O)C(C)C(O)C(C)C(OC(C)=O)C1C (stereo not given) | 5 (≈ 0.00558 µM) | -27 | -33 | -23 |
| COC1/C=C/OC2(C)Oc3c(C)c(O)c4c(O)c(c(C=O)c(O)c4c3C2=O)NC(=O)/C(C)=C\C=C\C(C)C(O)C(C)C(O)C(C)C(OC(C)=O)C1C (stereo not given) | 10 (≈ 0.0138 µM) | -5 | -14 | 19 |
| COC1/C=C/OC2(C)Oc3c(C)c(O)c4c(O)c(c(C=NN5CCN(C6CCCC6)CC5)c(O)c4c3C2=O)NC(=O)/C(C)=C\C=C\C(C)C(O)C(C)C(O)C(C)C(OC(C)=O)C1C (stereo not given) | 10 (≈ 0.0114 µM) | -62 | -59 | -60 |
| COC1/C=C/OC2(C)Oc3c(C)c(O)c4c(O)c(c5nc6cc(C)ccc6nc5c4c3C2=O)NC(=O)/C(C)=C\C=C\C(C)C(O)C(C)C(O)C(C)C(OC(C)=O)C1C (stereo not given) | < 8 | -14 | – | -21 |
| COC1/C=C/OC2(C)Oc3c(C)c(O)c4c(O)c(c(C=NN5CCN(Cc6c(C)cc(C)cc6C)CC5)c(O)c4c3C2=O)NC(=O)/C(C)=C\C=C\C(C)C(O)C(C)C(O)C(C)C(OC(C)=O)C1C (stereo not given) | 50 (≈ 0.0531 µM) | -81 | -79 | -39 |
| Cc1cc(C)c(CN2CCN(C3=CC(=O)c4ccccc4C3=O)CC2)c(C)c1 | > 128000 | -1 | 6 | 18 |

Further compounds by falling MIC (Staphylococcus aureus), results first:

| MIC (Staphylococcus aureus) [ng/mL] | Compound | Activity (Rattus norvegicus [1]) [%] | Activity (Rattus norvegicus [2]) [%] | Activity (Rattus norvegicus [3]) [%] |
| --- | --- | --- | --- | --- |
| 5 (≈ 0.00561 µM) | CCC1CCC2CN(N=Cc3c4c(O)c5c(O)c(C)c6c(c5c3O)C(=O)C(C)(O/C=C/C(OC)C(C)C(OC(C)=O)C(C)C(O)C(C)C(O)C(C)/C=C/C=C(/C)C(=O)N4)O6)CCN2C1 (stereo not given) | -62 | -69 | -31 |
| 3 (≈ 0.00421 µM) | COC1/C=C/OC2(C)Oc3c(C)c(O)c4c(O)c(c(N)c(O)c4c3C2=O)NC(=O)/C(C)=C\C=C\C(C)C(O)C(C)C(O)C(C)C(OC(C)=O)C1C (stereo not given) | -2 | 6 | 19 |
| 2 (≈ 0.00221 µM) | COC1/C=C/OC2(C)Oc3c(C)c(O)c4c(O)c(c(N5CCN(Cc6ccc(Cl)cc6)CC5)c(O)c4c3C2=O)NC(=O)/C(C)=C\C=C\C(C)C(O)C(C)C(O)C(C)C(OC(C)=O)C1C (stereo not given) | -74 | -73 | -85 |
| 1 (≈ 0.00125 µM) | COC1/C=C/OC2(C)Oc3c(C)c(O)c4c(=O)c(c5oc6cc(C)ccc6nc-5c4c3C2=O)NC(=O)/C(C)=C\C=C\C(C)C(O)C(C)C(O)C(C)C(OC(C)=O)C1C (stereo not given) | -14 | -21 | -21 |
| 1 (≈ 0.00118 µM) | COC1/C=C/OC2(C)Oc3c(C)c(O)c4c(O)c(c5c(c4c3C2=O)=NC2(CCN(CC(C)C)CC2)N=5)NC(=O)/C(C)=C\C=C\C(C)C(O)C(C)C(O)C(C)C(OC(C)=O)C1C (stereo not given) | -7 | -21 | 14 |
